Active and inactive are the calls of the source. The rule behind the calls is not given here.
Experiments:
Rattus norvegicus [1] = experiment: Antiallodynic activity in rat model of spinal nerve ligation-induced neuropathic pain assessed as […] for paw withdrawal at 100 mg/kg, po administered on day 14 after ligation surgery and measured 3 to 5 hrs post dose by Von Frey filaments based method; assay type: functional, organism-based
How it was run: (§1)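 Spinal nerve ligation rats were dosed orally at 100 mg/kg 14 days after surgery, with gabapentin 100 mg/kg as reference (n = 5 test, n = 4 gabapentin). Mechanical and cold allodynia were tested 1, 3 and 5 h post dose. Significance versus pre-dose value by paired t-test.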

Rattus norvegicus [2] = experiment: Antiallodynic activity in rat model of spinal nerve ligation-induced neuropathic pain assessed as reduction in cold allodynia by measuring paw withdrawal in response to acetone application at 100 mg/kg, po administered on day 14 after ligation surgery measured 1 to 5 hrs post dose relative to gabapentin; assay type: functional; how it was run: as §1
CYP2D6 = CYP2D6 (Homo sapiens, UniProt P10635); experiment: Inhibition of human CYP2D6 expressed in baculosomes assessed as remaining activity using fluorogenic substrate after 15 mins in presence of NADPH by fluorescence assay; assay type: ADME; parameters: concentration or dose not given beside the values; settings: recombinant human CYP2D6 in baculosomes, probe fluorogenic substrate, read-out: Activity
Chain of CYP2D6 (P10635 whole entry): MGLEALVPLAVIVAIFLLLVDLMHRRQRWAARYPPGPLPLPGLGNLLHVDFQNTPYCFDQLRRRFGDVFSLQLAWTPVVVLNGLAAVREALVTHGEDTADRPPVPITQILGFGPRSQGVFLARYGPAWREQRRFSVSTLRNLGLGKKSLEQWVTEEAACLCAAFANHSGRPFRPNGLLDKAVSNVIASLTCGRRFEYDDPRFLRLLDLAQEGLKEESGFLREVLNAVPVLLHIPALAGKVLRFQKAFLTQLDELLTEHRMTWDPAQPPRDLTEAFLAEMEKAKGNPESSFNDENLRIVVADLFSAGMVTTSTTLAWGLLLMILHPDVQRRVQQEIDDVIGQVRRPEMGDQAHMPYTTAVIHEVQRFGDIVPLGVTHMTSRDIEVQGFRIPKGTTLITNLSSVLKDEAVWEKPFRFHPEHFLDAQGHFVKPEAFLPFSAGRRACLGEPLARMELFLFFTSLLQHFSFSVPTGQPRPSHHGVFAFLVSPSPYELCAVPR
How it was run: (§2)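 Vivid CYP450 fluorescence assay for CYP2D6, 2C9, 2C19 and 3A4. Compound was preincubated with baculosome Master Pre-Mix and regeneration system for 15 min at 37 °C. The reaction was started with Vivid substrate plus NADPH and read on a fluorescence plate reader. Values are % remaining activity, in triplicate.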

CYP2C9 = CYP2C9 (Homo sapiens, UniProt P11712); experiment: Inhibition of human CYP2C9 expressed in baculosomes assessed as remaining activity using fluorogenic substrate after 15 mins in presence of NADPH by fluorescence assay; assay type: ADME; parameters: concentration or dose not given beside the values; settings: recombinant human CYP2C9 in baculosomes, probe fluorogenic substrate, read-out: Activity; how it was run: as §2
Chain of CYP2C9 (P11712 whole entry): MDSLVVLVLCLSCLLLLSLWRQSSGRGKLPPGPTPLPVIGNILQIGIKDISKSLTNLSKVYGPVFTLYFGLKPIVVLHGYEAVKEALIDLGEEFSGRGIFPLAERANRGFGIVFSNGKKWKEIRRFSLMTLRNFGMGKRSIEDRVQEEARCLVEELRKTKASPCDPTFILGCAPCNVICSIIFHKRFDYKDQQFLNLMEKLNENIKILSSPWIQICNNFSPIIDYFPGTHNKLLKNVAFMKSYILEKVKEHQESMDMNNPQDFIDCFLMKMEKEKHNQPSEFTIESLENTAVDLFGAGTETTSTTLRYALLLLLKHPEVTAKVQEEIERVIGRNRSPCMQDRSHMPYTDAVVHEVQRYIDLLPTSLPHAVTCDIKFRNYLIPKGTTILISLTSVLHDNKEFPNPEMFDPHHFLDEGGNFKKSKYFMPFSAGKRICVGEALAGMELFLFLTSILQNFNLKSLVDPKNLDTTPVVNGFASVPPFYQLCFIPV

CYP3A4 = CYP3A4 (Homo sapiens, UniProt P08684); experiment: Inhibition of human CYP3A4 expressed in baculosomes assessed as remaining activity using fluorogenic substrate after 15 mins in presence of NADPH by fluorescence assay; assay type: ADME; parameters: concentration or dose not given beside the values; settings: recombinant human CYP3A4 in baculosomes, probe fluorogenic substrate, read-out: Activity; how it was run: as §2
Chain of CYP3A4 (P08684 whole entry): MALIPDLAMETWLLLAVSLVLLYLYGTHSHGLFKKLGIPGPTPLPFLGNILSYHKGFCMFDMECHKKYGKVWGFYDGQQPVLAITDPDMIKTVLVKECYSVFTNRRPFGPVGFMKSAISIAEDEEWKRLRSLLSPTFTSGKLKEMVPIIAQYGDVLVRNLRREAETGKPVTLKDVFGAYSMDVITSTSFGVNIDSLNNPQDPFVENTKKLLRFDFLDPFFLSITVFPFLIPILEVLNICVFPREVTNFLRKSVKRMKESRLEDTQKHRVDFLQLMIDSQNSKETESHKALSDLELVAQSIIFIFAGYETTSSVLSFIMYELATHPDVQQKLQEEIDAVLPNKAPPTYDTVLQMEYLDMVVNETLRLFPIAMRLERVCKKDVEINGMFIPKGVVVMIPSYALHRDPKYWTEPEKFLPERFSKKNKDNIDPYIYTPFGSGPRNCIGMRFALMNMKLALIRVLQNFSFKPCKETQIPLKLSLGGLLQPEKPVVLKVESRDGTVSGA

[3] = target: Voltage-gated inwardly rectifying potassium channel KCNH2 (Homo sapiens, UniProt Q12809); experiment: Inhibition of human ERG expressed in CHO-K1 cells by whole cell patch clamp method; assay type: cell-based
Chain of Voltage-gated inwardly rectifying potassium channel KCNH2 (Q12809 whole entry): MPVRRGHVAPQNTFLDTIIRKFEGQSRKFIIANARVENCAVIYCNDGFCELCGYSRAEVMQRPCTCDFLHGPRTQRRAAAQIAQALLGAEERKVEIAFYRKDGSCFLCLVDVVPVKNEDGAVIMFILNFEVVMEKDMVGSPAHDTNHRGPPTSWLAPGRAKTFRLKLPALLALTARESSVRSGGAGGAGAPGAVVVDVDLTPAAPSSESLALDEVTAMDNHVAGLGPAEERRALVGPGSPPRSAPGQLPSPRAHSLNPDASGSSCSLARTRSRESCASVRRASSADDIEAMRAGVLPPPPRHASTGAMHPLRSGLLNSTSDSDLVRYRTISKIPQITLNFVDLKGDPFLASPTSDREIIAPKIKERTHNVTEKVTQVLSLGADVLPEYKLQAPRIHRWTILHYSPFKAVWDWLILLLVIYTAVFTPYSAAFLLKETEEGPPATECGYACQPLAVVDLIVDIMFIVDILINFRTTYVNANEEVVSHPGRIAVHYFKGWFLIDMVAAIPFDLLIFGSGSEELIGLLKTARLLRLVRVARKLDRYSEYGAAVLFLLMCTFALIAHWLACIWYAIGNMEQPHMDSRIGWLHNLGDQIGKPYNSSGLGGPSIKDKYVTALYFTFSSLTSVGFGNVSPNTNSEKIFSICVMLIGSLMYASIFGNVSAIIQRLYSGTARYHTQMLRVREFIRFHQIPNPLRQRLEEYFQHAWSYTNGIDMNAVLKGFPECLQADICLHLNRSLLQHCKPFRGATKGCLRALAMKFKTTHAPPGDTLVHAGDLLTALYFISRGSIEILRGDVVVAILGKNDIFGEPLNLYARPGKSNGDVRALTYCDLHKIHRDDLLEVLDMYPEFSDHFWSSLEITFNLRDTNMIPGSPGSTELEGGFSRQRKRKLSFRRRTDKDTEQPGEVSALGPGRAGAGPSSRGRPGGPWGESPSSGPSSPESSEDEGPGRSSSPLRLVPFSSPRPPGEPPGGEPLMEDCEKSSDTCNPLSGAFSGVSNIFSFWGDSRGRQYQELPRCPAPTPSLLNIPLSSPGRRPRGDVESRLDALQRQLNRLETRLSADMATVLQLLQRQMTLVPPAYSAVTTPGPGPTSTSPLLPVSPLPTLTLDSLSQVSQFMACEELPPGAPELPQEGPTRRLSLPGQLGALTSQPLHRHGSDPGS

CYP2C19 = CYP2C19 (Homo sapiens, UniProt P33261); experiment: Inhibition of human CYP2C19 expressed in baculosomes assessed as remaining activity using fluorogenic substrate after 15 mins in presence of NADPH by fluorescence assay; assay type: ADME; parameters: concentration or dose not given beside the values; settings: recombinant human CYP2C19 in baculosomes, probe fluorogenic substrate, read-out: Activity; how it was run: as §2
[4] = Cmax in rat at 10 mg/kg, po; assay type: ADME, organism-based; parameters: dose 10 mg/kg, route oral; settings: in vivo
[5] = AUC (0 to infinity) in rat at 10 mg/kg, po; assay type: ADME, organism-based; parameters: dose 10 mg/kg, route oral, time infinity; settings: in vivo
[6] = AUClast in rat at 10 mg/kg, iv; assay type: ADME, organism-based; parameters: dose 10 mg/kg, time 0 - last, route intravenous; settings: in vivo
[7] = AUC (0 to infinity) in rat at 10 mg/kg, iv; assay type: ADME, organism-based; parameters: dose 10 mg/kg, time infinity, route intravenous; settings: in vivo
[8] = AUClast in rat at 10 mg/kg, po; assay type: ADME, organism-based; parameters: dose 10 mg/kg, route oral, time 0 - last; settings: in vivo
[9] = Oral bioavailability in rat at 10 mg/kg; assay type: ADME, organism-based; settings: in vivo
[10] = Tmax in rat at 10 mg/kg, po; assay type: ADME, organism-based; settings: in vivo
[11] = Ratio of drug level in rat brain to plasma at 10 mg/kg, po at 2 hrs; assay type: ADME, organism-based; settings: brain and plasma, read-out: BPR
[12] = Clearance in rat at 10 mg/kg, iv; assay type: ADME, organism-based; settings: in vivo
[13] = Ratio of drug level in rat brain to plasma at 10 mg/kg, iv at 2 hrs; assay type: ADME, organism-based; settings: brain and plasma, read-out: BPR
[14] = Mean residence time in rat at 10 mg/kg, iv; assay type: ADME, organism-based; settings: in vivo
[15] = target: T1, Voltage-dependent T-type calcium channel subunit alpha-1H (Homo sapiens, UniProt O95180); experiment: Inhibition of T-type alpha1H channel (unknown origin) expressed in HEK293 cells after 3 mins by patch clamp assay; assay type: cell-based
[16] = Metabolic stability in human liver microsomes assessed as parent compound remaining after 30 mins in presence of NADPH by LC-MS/MS analysis; assay type: ADME, Microsome; settings: read-out: Stability
How it was run: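 Pooled human liver microsomes were incubated at 37 °C with compound in potassium phosphate buffer and 1.2 mM NADPH for 30 min. The reaction was stopped with cold acetonitrile containing internal standard, centrifuged, and the supernatant analysed by LC-MS/MS.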

[17] = target: T2, Voltage-dependent T-type calcium channel subunit alpha-1G (Homo sapiens, UniProt O43497); experiment: Inhibition of T-type alpha1G channel (unknown origin) by whole cell patch clamp method
T2 sequence (O43497 whole entry): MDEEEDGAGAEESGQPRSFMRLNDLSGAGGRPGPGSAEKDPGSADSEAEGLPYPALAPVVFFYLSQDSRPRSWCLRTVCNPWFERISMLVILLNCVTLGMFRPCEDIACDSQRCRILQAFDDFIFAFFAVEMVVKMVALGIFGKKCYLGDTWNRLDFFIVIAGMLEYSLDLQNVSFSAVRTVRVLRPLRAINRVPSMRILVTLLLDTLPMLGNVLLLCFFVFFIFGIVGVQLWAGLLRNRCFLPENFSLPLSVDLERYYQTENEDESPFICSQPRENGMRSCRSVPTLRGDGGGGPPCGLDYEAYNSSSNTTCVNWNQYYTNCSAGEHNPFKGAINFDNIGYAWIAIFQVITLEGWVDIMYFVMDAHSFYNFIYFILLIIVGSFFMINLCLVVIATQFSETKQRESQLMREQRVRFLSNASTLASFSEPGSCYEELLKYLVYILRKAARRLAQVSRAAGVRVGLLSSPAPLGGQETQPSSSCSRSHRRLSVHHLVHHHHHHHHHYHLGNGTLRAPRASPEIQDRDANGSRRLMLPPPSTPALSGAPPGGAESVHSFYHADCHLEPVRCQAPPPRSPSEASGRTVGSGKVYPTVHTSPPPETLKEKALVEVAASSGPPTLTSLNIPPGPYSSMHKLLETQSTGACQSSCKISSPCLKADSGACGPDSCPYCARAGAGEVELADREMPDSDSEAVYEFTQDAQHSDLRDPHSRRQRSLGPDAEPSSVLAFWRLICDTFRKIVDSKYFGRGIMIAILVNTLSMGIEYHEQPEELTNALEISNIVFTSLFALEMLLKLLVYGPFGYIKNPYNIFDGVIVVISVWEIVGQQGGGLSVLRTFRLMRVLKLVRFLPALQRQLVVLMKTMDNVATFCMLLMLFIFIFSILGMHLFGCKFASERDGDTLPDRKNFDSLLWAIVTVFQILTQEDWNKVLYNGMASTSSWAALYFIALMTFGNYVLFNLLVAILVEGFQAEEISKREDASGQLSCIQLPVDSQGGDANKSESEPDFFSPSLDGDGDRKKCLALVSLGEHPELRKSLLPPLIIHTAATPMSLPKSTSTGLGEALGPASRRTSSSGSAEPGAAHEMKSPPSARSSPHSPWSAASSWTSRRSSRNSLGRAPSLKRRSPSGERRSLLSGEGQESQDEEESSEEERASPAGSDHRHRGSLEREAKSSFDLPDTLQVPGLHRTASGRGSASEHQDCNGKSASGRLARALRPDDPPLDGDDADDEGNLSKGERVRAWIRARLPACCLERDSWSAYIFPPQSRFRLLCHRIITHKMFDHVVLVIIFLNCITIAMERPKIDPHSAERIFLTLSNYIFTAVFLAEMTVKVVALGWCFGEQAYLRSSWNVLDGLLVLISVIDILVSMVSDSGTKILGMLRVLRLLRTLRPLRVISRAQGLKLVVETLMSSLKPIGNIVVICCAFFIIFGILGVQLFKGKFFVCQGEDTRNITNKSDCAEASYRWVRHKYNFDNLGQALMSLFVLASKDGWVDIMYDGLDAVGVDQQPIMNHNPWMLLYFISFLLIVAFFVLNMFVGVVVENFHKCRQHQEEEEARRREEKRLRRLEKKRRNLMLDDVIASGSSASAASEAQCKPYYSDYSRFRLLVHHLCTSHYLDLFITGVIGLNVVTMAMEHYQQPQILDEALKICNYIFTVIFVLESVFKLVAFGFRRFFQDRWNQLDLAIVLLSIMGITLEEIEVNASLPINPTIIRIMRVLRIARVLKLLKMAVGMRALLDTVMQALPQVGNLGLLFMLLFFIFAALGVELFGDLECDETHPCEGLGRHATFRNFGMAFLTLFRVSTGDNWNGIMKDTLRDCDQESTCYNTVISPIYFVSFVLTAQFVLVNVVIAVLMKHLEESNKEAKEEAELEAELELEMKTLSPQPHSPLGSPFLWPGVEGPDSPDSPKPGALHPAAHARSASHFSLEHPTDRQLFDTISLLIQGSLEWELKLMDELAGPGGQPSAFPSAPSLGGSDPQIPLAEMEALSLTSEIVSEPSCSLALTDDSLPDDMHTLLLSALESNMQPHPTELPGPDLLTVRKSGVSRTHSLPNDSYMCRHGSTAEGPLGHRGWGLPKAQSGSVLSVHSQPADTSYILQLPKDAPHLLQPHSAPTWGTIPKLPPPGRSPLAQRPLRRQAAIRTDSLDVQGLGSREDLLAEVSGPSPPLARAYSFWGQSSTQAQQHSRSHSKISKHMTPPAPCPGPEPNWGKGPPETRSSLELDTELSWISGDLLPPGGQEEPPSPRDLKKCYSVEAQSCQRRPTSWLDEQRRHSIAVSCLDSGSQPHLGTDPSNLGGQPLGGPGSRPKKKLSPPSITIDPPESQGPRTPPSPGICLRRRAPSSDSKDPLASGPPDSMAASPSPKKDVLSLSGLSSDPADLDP
How it was run: (§3)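 Whole-cell patch clamp recording. T-type α1G and α1H IC50 values (±SD) were taken from dose-response curves.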

[18] = target: T1, Voltage-dependent T-type calcium channel subunit alpha-1H; experiment: Inhibition of T-type alpha1H channel (unknown origin) by whole cell patch clamp method; how it was run: as §3
[19] = target: T2, Voltage-dependent T-type calcium channel subunit alpha-1G; experiment: Inhibition of T-type alpha1G channel (unknown origin) expressed in HEK293 cells at 10 uM by fluorescence-based HTS assay; assay type: cell-based
How it was run: (§4)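 FDSS6000 fluorescence-based HTS assay in HEK293 cells expressing Cav3.1 (α1G) or Cav3.2 (α1H), read as % inhibition.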

[20] = target: T1, Voltage-dependent T-type calcium channel subunit alpha-1H; experiment: Inhibition of T-type alpha1H channel (unknown origin) expressed in HEK293 cells at 10 uM by fluorescence-based HTS assay; assay type: cell-based; how it was run: as §4
[21] = target: Voltage-dependent N-type calcium channel subunit alpha-1B (Homo sapiens) (UniProt Q00975); experiment: Inhibition of N-type calcium channel (unknown origin) at 10 uM by whole cell patch clamp method

| SMILES | Activity (Rattus norvegicus [1]) | activity at 0.25 h (CYP2D6) [%] | activity at 0.25 h (CYP2C9) [%] | activity at 0.25 h (CYP3A4) [%] | IC50 [3] [µM] | activity at 0.25 h (CYP2C19) [%] | inhibition [19] [%] | inhibition [20] [%] | also measured |
| --- | --- | --- | --- | --- | --- | --- | --- | --- | --- |
| CC(C)Cc1cc(CNC(=O)C2C3CN(CCC(C)(C)C)CC32)nn1-c1ccccc1 (stereo not given) | Active | 126 | 72.8 | 82.3 | 2.6 | 101 |  |  | fold change (FC) (Rattus norvegicus [2]): 3 |
| CC(C)Cc1cc(CNC(=O)C2C3CN(C(=O)c4ccccc4)CC32)nn1-c1ccccc1 (stereo not given) | inactive | 94 | 64.6 | 74.6 |  | 60.8 |  |  | Cmax [4]: 280 ng/mL; AUC(0-inf) [5]: 294 ng·h/mL; AUC(0-t) [6]: 3850 ng·h/mL; fold change (FC) (Rattus norvegicus [2]): 2; AUC(0-inf) [7]: 3860 ng·h/mL; AUC(0-t) [8]: 273 ng·h/mL; bioavailability [9]: 7.6%; Tmax [10]: 26 min; Kp at 2 h [11]: 0.12; clearance [12]: 43.8 mL/min/kg; Kp at 2 h [13]: 0.29; MRT [14]: 18.2 min |
| NCC1(CC(=O)O)CCCCC1 | inactive |  |  |  |  |  |  |  |  |
| CC(C)(C)CCN1CC2C(CNC(=O)c3cc(Cl)cc(Cl)c3)C2C1 (stereo not given) |  |  |  |  |  |  |  |  | IC50 [15]: 0.31 µM |
| CC(C)Cc1cc(CNC(=O)C2C3CN(C(=O)Cc4ccccc4)CC32)nn1-c1ccccc1 (stereo not given) |  | 83 | 24.8 | 80.4 | 20.8 | 65.5 | 81 | 89.9 | remaining at 0.5 h [16]: 57.8%; IC50 [17]: 2.73 µM; IC50 [18]: 2.5 µM; inhibition [21]: 60.6% |
| CN(CCCc1nc2ccccc2[nH]1)C(=O)C1C2CN(CCc3ccc(C(F)(F)F)cc3)CC21 (stereo not given) |  | 27.7 | 51.4 | 61.4 |  | 42.3 | 49.2 | 58.7 | remaining at 0.5 h [16]: 76.9% |
| CC(C)Cc1cc(CNC(=O)C2C3CN(Cc4ccccc4)CC32)nn1-c1ccccc1 (stereo not given) |  | 56.2 | 118 | 102 | 1.43 | 30.3 |  |  |  |
| CC(C)Cc1cc(CNC(=O)C2C3CN(CCc4ccc(C(F)(F)F)cc4)CC32)nn1-c1ccccc1 (stereo not given) |  |  |  |  |  |  | 60.5 | 64.6 |  |
| CC(C)Cc1cc(C(=O)NCC2C3CN(CCC(C)(C)C)CC23)nn1-c1ccccc1 (stereo not given) |  | 55.9 | 87.1 | 130 |  | 84.2 |  |  |  |
